Results reported in ChEMBL document CHEMBL1123723, “S-[(N,N'-diarylamidino)methyl] diethyldithiocarbamates and related amides as potential radioprotectants” (J Med Chem, 1987).

Tests used:
[1] = organism: Mus musculus; assay: Antiradiation evaluation test was carried out in mice and mean survival time(MST) for mice that died over a 30 day period was determined.; format: functional
How it was run: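 Mice (strain "H", both sexes, 23-25 g, 20 per group) were given the drug as a methylcellulose/Tween-80 suspension and exposed to 800-rad X-rays at 96 rads/min alongside untreated controls. The value is the mean survival time of the mice that died within the 30-day observation period.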

[2] = system: Mus musculus; assay: Antiradiation evaluation test was carried out in mice and percent of survival of animals after 30-day was determined at lowest dose of 340 mg/kg required for the highest survival rate.; format: functional; details: 720 h
[3] = Antiradiation evaluation test was carried out in mice and lethal dose for antiradiation effect at 800 rads was evaluated by the x-ray.; format: ADME, organism-based; details: mouse, in vivo
[4] = system: Mus musculus; assay: Antiradiation evaluation test was carried out in mice and percent of survival of animals after 30-day was determined at lowest dose of 210 mg/kg required for the highest survival rate.; format: functional; details: 720 h
[5] = system: Mus musculus; assay: Antiradiation evaluation test was carried out in mice and percent of survival of animals after 30-day was determined at lowest dose of 250 mg/kg required for the highest survival rate.; format: functional; details: 720 h
[6] = system: Mus musculus; assay: Antiradiation evaluation test was carried out in mice and percent of survival of animals after 30-day was determined at lowest dose of 150 mg/kg required for the highest survival rate.; format: functional; details: 720 h
[7] = system: Mus musculus; assay: Antiradiation evaluation test was carried out in mice and percent of survival of animals after 30-day was determined at lowest dose of 280 mg/kg required for the highest survival rate.; format: functional; details: 720 h
[8] = system: Mus musculus; assay: Antiradiation evaluation test was carried out in mice and percent of survival of animals after 30-day was determined at lowest dose of 360 mg/kg required for the highest survival rate.; format: functional; details: 720 h
[9] = system: Mus musculus; assay: Antiradiation evaluation test was carried out in mice and percent of survival of animals after 30-day was determined at lowest dose of 125 mg/kg required for the highest survival rate.; format: functional; details: 720 h

Row | SMILES | MST [1] | LD50 [3] | survival at 150 mg/kg [6] | also measured
1 | CCN(CC)C(=S)SC/C(=N\c1ccc(OC)cc1)Nc1ccc(OC)cc1 | 14.3 days | 1370 mg/kg | – | survival at 340 mg/kg [2]: 60%
2 | CCOc1ccc(N/C(CSC(=S)N(CC)CC)=N/c2ccc(C)cc2)cc1 | 10.5 days | 850 mg/kg | – | survival at 210 mg/kg [4]: 25%
3 | CCN(CC)C(=S)SC/C(=N\c1ccc(C)cc1)Nc1ccc(OC)cc1 | 9.8 days | 970 mg/kg | – | survival at 250 mg/kg [5]: 40%
4 | CCN(CC)C(=S)SC/C(=N\c1ccccc1)Nc1ccccc1 | 8.1 days | 840 mg/kg | 5% | –
5 | CCN(CC)C(=S)SC/C(=N\c1ccc(C)cc1)Nc1ccc(C)cc1 | 6.1 days | 970 mg/kg | – | survival at 210 mg/kg [4]: 0%
6 | CCOc1ccc(N/C(CSC(=S)N(CC)CC)=N/c2ccc(OC)cc2)cc1 | 13.5 days | 1270 mg/kg | – | survival at 280 mg/kg [7]: 60%
7 | CCOc1ccc(/N=C(\CSC(=S)N(CC)CC)Nc2ccc(OCC)cc2)cc1 | 13.5 days | 1240 mg/kg | – | survival at 360 mg/kg [8]: 70%
8 | CCOc1ccc(N/C(CSC(=S)N(CC)CC)=N/c2ccccc2)cc1 | 9.1 days | 800 mg/kg | 35% | –
9 | CCN(CC)C(=S)SC/C(=N\c1ccccc1)Nc1ccc(OC)cc1 | 10.8 days | 780 mg/kg | 10% | –
10 | CCN(CC)C(=S)SC/C(=N\c1ccccc1)Nc1ccc(C)cc1 | 9.6 days | 720 mg/kg | – | survival at 125 mg/kg [9]: 10%
